Assay results from paper PMC2882558 (Biopolymers, 2010).
Where two headings read alike, the source gives them in different places. Square brackets hold non-standard residues; d marks the D form. Ends that are not written are not given here. Peptide text beside a SMILES is read from it. Nle = CCCC[C@H](N)C(=O)O

Tests used:
[1] = tested on: 20S proteasome; assay: Peptidase activities of 20S proteasome; assay type: biochemical, human; settings: single peptides; not shown
Method in brief: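 Human erythrocyte 20S CP, latent or 0.005% SDS-activated, 3 nM final; 50 mM Tris/HCl pH 8.0, DMSO ≤3% final. Test peptide preincubated 10 min at room temperature, then substrate added at 50 or 100 μM final: Suc-LLVY-MCA (ChT-L), Boc-LRR-MCA (T-L), Z-LLE-βNA (PGPH). Emission 460 nm every 2 min, ≤60 min, 37°C; nmol product/mg CP/s; ≥3 repeats across proteasome batches.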

[2] = tested on: 20S proteasome activated with 0.005% SDS, ChT-L activity; assay: ChT-L peptidase activity of SDS-activated 20S proteasome; assay type: biochemical, human; settings: 100% = DMSO solvent control
[3] = Solubility in NMR phosphate buffer; assay type: physicochemical; settings: KH2PO4/Na2HPO4 buffer, pH 6.8 (NMR samples)
[4] = tested on: 20S proteasome (CP) with PA28αβ activator; assay type: biochemical, human
Method in brief: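 Human erythrocyte 20S CP (3 nM final) in 50 mM Tris/HCl pH 8.0 was pretreated with DMSO (≤3% final) or peptide, then mixed with purified human PA28αβ at set molar ratios. After 5 min preincubation, SucLLVY-MCA (50 or 100 μM final) was added. AMC fluorescence at 460 nm was read every 2 min for up to 60 min at 37°C. Activity was expressed as nmol AMC/mg CP/s, with ≥3 repeats using different proteasome batches.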

IPKIEDGNDFGV
Effect on any of the peptidase activities of 20S proteasome [1]: did not substantially affect

CCCC[C@H](NC(=O)CNC(=O)[C@H](CCCCN)NC(=O)[C@@H](NC(=O)[C@H](CCC(=O)O)NC(=O)CNC(=O)[C@H](CCCNC(=N)N)NC(=O)[C@@H]1CCCN1C(=O)[C@H](CCCCN)NC(=O)[C@@H](N)CCCCN)[C@@H](C)O)C(=O)N[C@H](C(=O)N[C@@H](Cc1ccc(O)cc1)C(N)=O)[C@@H](C)CC [KKP] (H-KKPRGETKG[Nle]IY-NH2)
% of Ch-L activity, SDS-activated proteasome ([2]; 1 mM peptide): 107% | % of Ch-L activity, SDS-activated proteasome ([2]; 2 mM peptide): 115% | % of Ch-L activity, SDS-activated proteasome ([2]; 5 mM peptide): 108% | % of Ch-L activity, SDS-activated proteasome ([2]; 10 mM peptide): 106%

RKKRRQRRQDPI-NH2 [Tat2]
Solubility in buffer [3]: not fully soluble

N=C(N)NCCC[C@H](NC(=O)CN)C(=O)N[C@@H](CCCCN)C(=O)N[C@@H](CCCCN)C(=O)N[C@@H](CCCNC(=N)N)C(=O)N[C@@H](CCCNC(=N)N)C(=O)N[C@@H](CCC(N)=O)C(=O)N[C@@H](CCCNC(=N)N)C(=O)N[C@@H](CCCNC(=N)N)C(=O)N[C@@H](CCCNC(=N)N)C(=O)N1CCC[C@H]1C(=O)N[C@@H](CO)C(N)=O [Tat1]
Solubility in buffer [3]: not fully soluble

IPRIEDGNNFGV
Effect on any of the peptidase activities of 20S proteasome [1]: did not substantially affect

PA28αβ: purified human PA28αβ proteasome activator (BioMol Inc.)
Activation of CP by PA28αβ (fold) ([4]; CP:PA28αβ molar ratio 1:1): approximately 2,5 x | Activation of CP by PA28αβ (fold) ([4]; CP:PA28αβ molar ratio 1:2): ~5 x | Activation of CP by PA28αβ (fold) ([4]; CP:PA28αβ molar ratio 1:4): ~8 x
